{"source": "paper PMC3475454", "about": "(Bioscience Reports, 2012)", "key": {"firefly luciferase [1]": {"target": "T1, firefly luciferase (Photinus pyralis, UniProt P08659)", "T1 sequence (P08659 whole entry)": "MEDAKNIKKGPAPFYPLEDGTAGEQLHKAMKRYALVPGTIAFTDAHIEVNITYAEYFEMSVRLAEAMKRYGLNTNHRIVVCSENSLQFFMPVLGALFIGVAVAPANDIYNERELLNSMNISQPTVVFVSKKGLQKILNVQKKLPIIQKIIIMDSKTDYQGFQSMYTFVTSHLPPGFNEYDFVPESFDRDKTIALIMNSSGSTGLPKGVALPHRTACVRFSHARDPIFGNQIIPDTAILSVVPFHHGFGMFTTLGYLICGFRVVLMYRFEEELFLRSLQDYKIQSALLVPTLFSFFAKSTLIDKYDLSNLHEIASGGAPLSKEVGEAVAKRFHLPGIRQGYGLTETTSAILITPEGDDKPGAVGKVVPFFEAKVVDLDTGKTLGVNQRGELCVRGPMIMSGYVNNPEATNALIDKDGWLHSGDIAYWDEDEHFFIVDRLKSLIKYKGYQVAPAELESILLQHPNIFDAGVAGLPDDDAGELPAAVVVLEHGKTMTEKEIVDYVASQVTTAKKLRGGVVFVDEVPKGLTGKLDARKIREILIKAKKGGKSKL", "assay": "Monitoring of firefly luciferase in living cells with D-luciferin-ethylester", "format": "cell-based", "conditions": "20 μM, 30 min pre-incubation, 70.4 K15 and 55.1c K65 cells", "outline": "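Living 70.4 K15 and 55.1c K65 cells stably expressing firefly luciferase were pre-incubated for 30 min in medium with 20 μM test compound (37°C, 5% CO2) and then washed with PBS. After 5 min, signal was read on a plate reader over 4 min or on a CCD camera over 8 min; n=4.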"}, "[2]": {"test_system": "β-catenin target genes Axin2 and Gpr49", "assay": "Real-time RT-PCR of β-catenin target genes", "format": "cell-based, mouse", "conditions": "20 μM, 24 h"}, "Gaussia luciferase": {"test_system": "Gaussia luciferase", "assay": "Gaussia luciferase activity assay in cell culture supernatant", "format": "biochemical", "conditions": "20 μM, Hepa1c1c7, 70.4 and 55.1c cells", "outline": "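Hepa1c1c7, 70.4 and 55.1c cells were transfected by Lipofectamine 2000 with an AP-1-responsive Gaussia luciferase vector. After 24 h, culture supernatant was taken. 20 μM test compound (1% v/v of 2 mM DMSO solution) was added 5 min before reading. Luminescence was read for 10 s; n=3 and 4.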"}, "firefly luciferase [3]": {"target": "T1, firefly luciferase", "assay": "Firefly luciferase activity assay in cell lysates, compound added to lysate", "format": "biochemical", "conditions": "for IC50: IC50 for firefly luciferase inhibition"}, "Renilla luciferase": {"target": "Renilla luciferase (Renilla reniformis, UniProt P27652)", "sequence (P27652 whole entry)": "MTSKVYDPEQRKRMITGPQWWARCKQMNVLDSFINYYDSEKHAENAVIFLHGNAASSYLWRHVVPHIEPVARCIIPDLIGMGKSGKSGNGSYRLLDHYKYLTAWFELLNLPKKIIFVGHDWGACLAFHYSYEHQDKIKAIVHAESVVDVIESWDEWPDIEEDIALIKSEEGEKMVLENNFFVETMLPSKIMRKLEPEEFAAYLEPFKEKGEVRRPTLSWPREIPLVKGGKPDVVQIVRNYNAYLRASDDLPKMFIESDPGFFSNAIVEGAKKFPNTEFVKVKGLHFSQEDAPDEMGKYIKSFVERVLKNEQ", "assay": "Renilla luciferase activity assay in cell lysates", "format": "biochemical", "conditions": "20 μM added to lysates of Hepa1c1c7, 70.4 and 55.1c cells", "outline": "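Hepa1c1c7, 70.4 and 55.1c cells were transfected with CMV-driven Renilla luciferase plasmid. After 24 h, cells were lysed in passive lysis buffer. 20 μM test compound (1% v/v of 2 mM DMSO stock) was added to the lysate 5 min before reading. Luminescence was read for 10 s; n=3 and 4.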"}, "firefly luciferase [4]": {"target": "T1, firefly luciferase", "assay": "Firefly luciferase reporter", "format": "cell-based", "conditions": "20 μM; for Firefly luciferase inhibition in cells: stably transfected cell lines", "outline": "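Stably STF-transfected 70.4- and 55.1c-derived mouse hepatoma clones, with G418 removed at plating, were exposed in culture to 20 μM test compound (0.1% DMSO) for 1 h or 24 h. Cells were lysed in passive lysis buffer. Signal was normalised to Alamar Blue vitality and expressed as % untreated; n=3 and 4.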"}, "firefly luciferase [5]": {"target": "T1, firefly luciferase", "assay": "Inhibition of pure commercially available firefly luciferase", "format": "biochemical", "conditions": "10 μM, different enzyme concentrations", "outline": "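Purified commercial firefly luciferase was prepared as a stock of 1 mg/ml in luciferase assay buffer lacking ATP and D-luciferin, supplemented with 0.1% BSA. Several enzyme concentrations were assayed with 10 μM test compound. Values are means of two experiments.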"}, "firefly luciferase [6]": {"test_system": "firefly luciferase", "conditions": "cited from earlier work"}, "Ultra-Glo luciferase": {"target": "T2, Ultra-Glo luciferase (Photuris pensylvanica, UniProt Q27757)", "T2 sequence (Q27757 1-545)": "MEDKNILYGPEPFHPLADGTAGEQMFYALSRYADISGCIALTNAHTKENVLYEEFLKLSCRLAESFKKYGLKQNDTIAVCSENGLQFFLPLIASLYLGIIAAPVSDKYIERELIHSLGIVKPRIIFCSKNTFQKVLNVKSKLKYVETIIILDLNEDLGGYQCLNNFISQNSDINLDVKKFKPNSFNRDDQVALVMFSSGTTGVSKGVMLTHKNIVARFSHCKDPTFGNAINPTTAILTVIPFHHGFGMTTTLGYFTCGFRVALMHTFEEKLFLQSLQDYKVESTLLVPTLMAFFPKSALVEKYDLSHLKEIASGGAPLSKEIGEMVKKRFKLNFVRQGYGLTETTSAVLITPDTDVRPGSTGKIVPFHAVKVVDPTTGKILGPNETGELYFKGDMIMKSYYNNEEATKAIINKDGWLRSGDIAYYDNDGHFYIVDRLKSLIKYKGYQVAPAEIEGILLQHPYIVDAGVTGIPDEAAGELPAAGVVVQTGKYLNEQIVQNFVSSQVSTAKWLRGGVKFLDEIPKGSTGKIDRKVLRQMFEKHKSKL", "conditions": "ref Promega Corporation web page; cited from earlier work"}}}
{"compound": "COc1ccc(/C=C/c2ccccc2F)cc1", "note": "[NFκBAI4, (E)-2-fluoro-4′-methoxystilbene]", "values": [{"measurement": "Firefly luciferase activity in living cells", "setting": "firefly luciferase [1]", "result": "effectively inhibits"}, {"measurement": "mRNA levels of Axin2 and Gpr49", "setting": "[2]", "result": "not accompanied by a decrease in mRNA levels"}, {"measurement": "Effect on Gaussia luciferase", "setting": "Gaussia luciferase", "result": "not affected"}, {"measurement": "Decay of the luminescence signal", "setting": "firefly luciferase [3]; 1 μM, coenzyme A-free buffer, 9 min, compared with untreated lysate", "result": "somewhat less pronounced"}, {"measurement": "Quenching of remnant firefly signal by Renilla buffer", "setting": "firefly luciferase [3]; 20 μM added to Renilla buffer", "result": "further improved"}, {"measurement": "Inhibition of firefly luciferase signals", "setting": "firefly luciferase [3]; 20 μM added to lysates of untreated transiently transfected Hepa1c1c7, 70.4 and 55.1c cells", "result": "strongly inhibited"}, {"measurement": "IC50", "setting": "firefly luciferase [3]; lysate of 55.1cSTF K53 cells", "result": 950, "unit": "nM"}, {"measurement": "IC50", "setting": "firefly luciferase [3]; lysate of 55.1cSTF K65 cells", "result": 1420, "unit": "nM"}, {"measurement": "IC50", "setting": "firefly luciferase [3]; lysate of 70.4STF K15 cells", "result": 850, "unit": "nM"}, {"measurement": "IC50", "setting": "firefly luciferase [3]; lysate of 70.4STF K31 cells", "result": 880, "unit": "nM"}, {"measurement": "IC50", "setting": "firefly luciferase [3]; reaction buffer without coenzyme A, results not shown", "result": "~1000", "unit": "nM"}, {"measurement": "Mechanism of inhibition with respect to ATP and D-luciferin", "setting": "firefly luciferase [3]; varied ATP and D-luciferin, mixed hyperbolic fit", "result": "non-competitive"}, {"measurement": "Effect on Renilla luciferase", "setting": "Renilla luciferase", "result": "not affected"}, {"measurement": "Duration of firefly luciferase inhibition in living cells", "setting": "firefly luciferase [4]", "result": "> 24", "unit": "h"}, {"measurement": "Firefly luciferase inhibition in cells", "setting": "firefly luciferase [4]; 1 h incubation", "result": "strongly inhibited"}, {"measurement": "Luminescence of STF firefly luciferase reporter", "setting": "firefly luciferase [4]; 24 h, transiently transfected Hepa1c1c7, 70.4 and 55.1c cells", "result": "strong decrease of luminescence"}, {"measurement": "Firefly luciferase inhibition in cells", "setting": "firefly luciferase [4]; 24 h incubation", "result": "still pronounced"}, {"measurement": "Firefly luciferase inhibition in cells", "setting": "firefly luciferase [4]; 48 h incubation", "result": "still visible in 70.4-derived, but not in 55.1c-derived, cell lines"}, {"measurement": "Inhibition of pure firefly luciferase", "setting": "firefly luciferase [5]", "result": "also inhibited"}]}
{"compound": "Oc1ccc(/C=C/c2cc(O)cc(O)c2)cc1", "note": "[Resveratrol, 3,5,4′-trihydroxy-trans-stilbene]", "values": [{"measurement": "Mechanism of inhibition with respect to ATP and D-luciferin", "setting": "firefly luciferase [6]", "result": "non-competitive"}, {"measurement": "Resistance of Ultra-Glo luciferase against inhibition", "setting": "Ultra-Glo luciferase", "result": "more resistant"}, {"measurement": "Firefly luciferase inhibition in cells", "setting": "firefly luciferase [4]; 1 h incubation", "result": "weaker"}, {"measurement": "Firefly luciferase inhibition in cells", "setting": "firefly luciferase [4]; 24 h incubation", "result": "disappeared in all cell lines"}]}
{"compound": "Cc1cccc(/C=C/c2ccccc2)n1", "note": "[SIB-1893]", "values": [{"measurement": "Efficacy of firefly luciferase inhibition", "setting": "firefly luciferase [6]; compared with NFκBAI4", "result": "somewhat lower efficacy"}]}
